Results as given in ChEMBL document CHEMBL3865790, “2-(Phenylsulfonyl)quinoline N-hydroxyacrylamides as potent anticancer agents inhibiting histone deacetylase” (Eur J Med Chem, 2016).
Calls of active or inactive are those of the source. The rule behind the calls is not given here.

Key:
[1] = Antiproliferative activity against human PC3 cells after 48 hrs by SRB assay; type: functional, PC-3
Procedure, shortened: (§1)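 Cells grown in RPMI 1640 with 10% FBS and antibiotics, then seeded in medium with 5% FBS. A T0 plate was fixed with 10% TCA at 24 h. Remaining cells were exposed to compound or DMSO for 48 h, TCA-fixed, and stained with 0.4% SRB in 1% acetic acid. Dye was solubilized in 10 mM Trizma base and read at 515 nm.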

[2] = Antiproliferative activity against human HCT116 cells after 48 hrs by SRB assay; type: functional, HCT-116; procedure, shortened: as §1
[3] = Antiproliferative activity against human A549 cells after 48 hrs by SRB assay; type: functional; procedure, shortened: as §1
[4] = Antiproliferative activity against human HL60 cells after 48 hrs by SRB assay; type: functional, HL-60; procedure, shortened: as §1
[5] = tested on: Mus musculus; experiment: Toxicity in nude mouse xenografted with human HCT116 cells assessed as change in body weight at 200 mg/kg, po qd; type: organism-based, HCT-116; details: in vivo
[6] = tested on: HCT-116; details: Homo sapiens, at 0.3 µM
[7] = tested on: PC-3; details: Homo sapiens, at 0.3 µM
[8] = molecular target: T1, Protein deacetylase HDAC6 (Homo sapiens, UniProt Q9UBN7); experiment: Inhibition of full length recombinant human HDAC6 expressed in baculovirus expression system assessed as release of 7-amino-4-methylcoumarin by fluorogenic assay
T1 sequence (Q9UBN7 whole entry): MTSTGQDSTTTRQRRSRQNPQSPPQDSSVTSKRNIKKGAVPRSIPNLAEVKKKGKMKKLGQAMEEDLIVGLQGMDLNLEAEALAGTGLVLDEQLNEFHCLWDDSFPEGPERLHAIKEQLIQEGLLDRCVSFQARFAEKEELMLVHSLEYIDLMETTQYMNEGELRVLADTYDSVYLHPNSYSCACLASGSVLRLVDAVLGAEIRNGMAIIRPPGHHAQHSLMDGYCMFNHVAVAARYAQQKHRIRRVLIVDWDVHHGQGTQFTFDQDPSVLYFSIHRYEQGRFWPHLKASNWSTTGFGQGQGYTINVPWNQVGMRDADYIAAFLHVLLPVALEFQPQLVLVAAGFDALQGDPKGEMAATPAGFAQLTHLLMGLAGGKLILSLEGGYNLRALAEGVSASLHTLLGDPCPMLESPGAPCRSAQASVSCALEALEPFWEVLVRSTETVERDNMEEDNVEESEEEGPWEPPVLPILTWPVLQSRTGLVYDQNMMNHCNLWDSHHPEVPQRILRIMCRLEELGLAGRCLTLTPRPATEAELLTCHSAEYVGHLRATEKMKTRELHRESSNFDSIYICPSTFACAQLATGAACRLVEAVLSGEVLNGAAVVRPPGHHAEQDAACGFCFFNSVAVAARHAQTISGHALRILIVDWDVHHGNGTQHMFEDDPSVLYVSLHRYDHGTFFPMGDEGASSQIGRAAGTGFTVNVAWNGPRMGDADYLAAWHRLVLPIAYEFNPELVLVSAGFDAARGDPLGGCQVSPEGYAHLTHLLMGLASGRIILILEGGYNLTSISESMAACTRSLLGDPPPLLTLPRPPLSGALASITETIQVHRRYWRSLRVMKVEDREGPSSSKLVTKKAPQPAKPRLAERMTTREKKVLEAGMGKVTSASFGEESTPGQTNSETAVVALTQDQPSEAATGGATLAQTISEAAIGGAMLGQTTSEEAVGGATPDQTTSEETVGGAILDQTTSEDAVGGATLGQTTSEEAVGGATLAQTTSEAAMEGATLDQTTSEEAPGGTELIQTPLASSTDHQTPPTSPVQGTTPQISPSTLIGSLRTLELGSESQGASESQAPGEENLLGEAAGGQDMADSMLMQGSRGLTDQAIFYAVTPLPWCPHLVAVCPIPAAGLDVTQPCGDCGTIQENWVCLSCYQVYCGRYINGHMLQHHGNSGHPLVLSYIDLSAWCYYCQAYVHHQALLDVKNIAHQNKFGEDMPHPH

[9] = molecular target: T2, Histone deacetylase 8 (Homo sapiens, UniProt Q9BY41); experiment: Inhibition of His-tagged full length recombinant human HDAC8 expressed in baculovirus expression system assessed as release of 7-amino-4-methylcoumarin by fluorogenic assay
T2 sequence (Q9BY41 whole entry): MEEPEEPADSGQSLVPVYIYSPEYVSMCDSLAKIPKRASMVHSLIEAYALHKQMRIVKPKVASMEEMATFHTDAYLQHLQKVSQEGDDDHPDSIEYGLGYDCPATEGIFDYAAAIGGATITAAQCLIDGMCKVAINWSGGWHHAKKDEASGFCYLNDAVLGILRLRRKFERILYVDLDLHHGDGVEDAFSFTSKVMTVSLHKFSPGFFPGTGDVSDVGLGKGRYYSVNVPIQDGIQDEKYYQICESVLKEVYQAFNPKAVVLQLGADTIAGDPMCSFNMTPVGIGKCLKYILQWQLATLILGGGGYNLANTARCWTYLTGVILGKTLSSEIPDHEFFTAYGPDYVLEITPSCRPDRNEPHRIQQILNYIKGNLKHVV

[10] = molecular target: Histone deacetylase 2 (Homo sapiens, UniProt Q92769); experiment: Inhibition of full length recombinant human HDAC2 expressed in baculovirus expression system assessed as release of 7-amino-4-methylcoumarin by fluorogenic assay
Chain of Histone deacetylase 2 (Q92769 whole entry): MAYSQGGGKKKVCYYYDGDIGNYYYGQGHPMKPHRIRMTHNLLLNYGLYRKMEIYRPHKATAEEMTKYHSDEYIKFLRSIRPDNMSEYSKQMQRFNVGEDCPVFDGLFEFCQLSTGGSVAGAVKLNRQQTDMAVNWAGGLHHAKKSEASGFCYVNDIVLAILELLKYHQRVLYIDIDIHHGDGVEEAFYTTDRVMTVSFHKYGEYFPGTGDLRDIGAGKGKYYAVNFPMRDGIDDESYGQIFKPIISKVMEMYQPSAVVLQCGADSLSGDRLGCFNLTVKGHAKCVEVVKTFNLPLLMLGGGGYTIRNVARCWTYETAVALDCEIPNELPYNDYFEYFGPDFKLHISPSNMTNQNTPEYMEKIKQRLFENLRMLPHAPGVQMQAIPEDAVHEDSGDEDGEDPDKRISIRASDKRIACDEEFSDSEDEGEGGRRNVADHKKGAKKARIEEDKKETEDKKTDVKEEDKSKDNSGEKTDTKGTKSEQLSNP

[11] = molecular target: Histone deacetylase 1 (Homo sapiens, UniProt Q13547); experiment: Inhibition of C-terminal His/FLAG-tagged full length recombinant human HDAC1 expressed in baculovirus expression system assessed as release of 7-amino-4-methylcoumarin by fluorogenic assay
Chain of Histone deacetylase 1 (Q13547 whole entry): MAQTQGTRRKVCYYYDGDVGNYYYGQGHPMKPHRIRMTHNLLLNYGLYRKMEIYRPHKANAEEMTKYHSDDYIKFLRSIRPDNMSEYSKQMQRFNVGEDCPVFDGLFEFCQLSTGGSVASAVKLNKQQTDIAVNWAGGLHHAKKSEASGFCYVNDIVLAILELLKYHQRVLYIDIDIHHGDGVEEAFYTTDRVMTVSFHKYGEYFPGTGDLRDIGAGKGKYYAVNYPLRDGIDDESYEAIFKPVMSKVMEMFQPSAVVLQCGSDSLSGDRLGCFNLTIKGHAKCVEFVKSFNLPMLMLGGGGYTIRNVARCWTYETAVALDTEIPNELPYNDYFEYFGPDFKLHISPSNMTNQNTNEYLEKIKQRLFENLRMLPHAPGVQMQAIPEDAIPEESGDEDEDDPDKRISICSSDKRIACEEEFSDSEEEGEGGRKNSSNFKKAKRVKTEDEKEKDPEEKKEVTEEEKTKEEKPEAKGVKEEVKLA

[12] = Antitumor activity against human HCT116 cells xenografted in nude mouse assessed as tumor growth inhibition at 50 mg/kg, po qd; type: functional; details: HCT-116, po, read-out: TGI
Procedure, shortened: (§2)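 Male nude mice, 8 weeks old, implanted s.c. in the right flank with 1 x 10^7 log-phase HCT116 cells in PBS. Four groups of 7 received vehicle, 50 or 100 mg/kg test compound, or 200 mg/kg reference p.o. daily to endpoint, dosed at 10 mL/kg scaled to body weight. Tumor volume was taken as (w² × l)/2, and mice were monitored for adverse effects.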

[13] = tested on: HCT-116; experiment: Antitumor activity in human HCT116 cells xenografted in nude mouse assessed as tumor growth inhibition administered daily through oral route; type: functional, cell-based; procedure, shortened: as §2
[14] = tested on: Mus musculus; experiment: Toxicity in nude mouse xenografted with human HCT116 cells assessed as change in body weight at 50 to 100 mg/kg, po qd; type: organism-based, HCT-116; details: in vivo
[15] = Antitumor activity against human HCT116 cells xenografted in nude mouse assessed as tumor growth inhibition at 100 mg/kg, po qd; type: functional; details: HCT-116, po, read-out: TGI; procedure, shortened: as §2

SMILES | GI50 ([1]; Homo sapiens, PC-3, 48 h) [nM] | GI50 ([2]; Homo sapiens, HCT-116, 48 h) [nM] | GI50 ([3]; Homo sapiens, A549, 48 h) [nM] | GI50 ([4]; Homo sapiens, HL-60, 48 h) [nM] | further results
COc1ccc(S(=O)(=O)c2ccc3ccc(/C=C/C(=O)NO)cc3n2)cc1 | 1010 | 240 | 1510 | 830 | 
O=C(/C=C/c1cccc(S(=O)(=O)c2ccc3cc(Cl)ccc3n2)c1)NO | 760 | 920 | 1010 | 1330 | 
O=C(CCCCCCC(=O)Nc1ccccc1)NO [VORINOSTAT] |  |  |  |  | Activity [5]: Non-Toxic; GI50 [1]: 730 nM; GI50 [2]: 150 nM; GI50 [3]: 1020 nM; GI50 [4]: 1740 nM
O=C(/C=C/c1cccc(S(=O)(=O)Nc2ccccc2)c1)NO [BELINOSTAT] | 390 | 130 | 780 | 1090 | inhibition [6]: Active; inhibition [7]: Active; IC50 [8]: 50 nM
COc1ccc(S(=O)(=O)c2nc3ccccc3cc2/C=C/C(=O)NO)cc1 | > 10000 | > 10000 | > 10000 | > 10000 | 
O=C(/C=C/c1ccc(S(=O)(=O)c2ccc3ccccc3n2)cc1)NO | 490 | 310 | 880 | 800 | 
O=C(/C=C/c1cccc(C(=O)c2ccc3ccccc3n2)c1)NO | 470 | 350 | 840 | 1230 | 
COc1ccc(S(=O)(=O)c2ccc3cc(/C=C/C(=O)NO)ccc3n2)cc1 | 1350 | 1390 | 4750 | 1140 | 
COc1ccc(S(=O)(=O)c2ccc3c(/C=C/C(=O)NO)cccc3n2)cc1 | > 10000 | > 10000 | > 10000 | > 10000 | 
O=C(/C=C/c1cccc(S(=O)(=O)c2ccc3cccc(F)c3n2)c1)NO | 320 | 440 | 640 | 720 | IC50 [9]: 200 nM; inhibition [6]: Active; inhibition [7]: Active; IC50 [10]: 15 nM; IC50 [11]: 5.74 nM; IC50 [8]: 5.89 nM
COc1ccc2nc(S(=O)(=O)c3cccc(/C=C/C(=O)NO)c3)ccc2c1 | 280 | 240 | 350 | 720 | 
O=C(/C=C/c1cccc(S(=O)(=O)c2ccccn2)c1)NO | 2650 | 1480 | 1710 | 1980 | 
O=C(/C=C/c1cccc(S(=O)(=O)c2ccc3cccc(Cl)c3n2)c1)NO | 1350 | 1310 | 1420 | 2640 | 
COc1ccc(S(=O)(=O)c2ccc3cccc(/C=C/C(=O)NO)c3n2)cc1 | 790 | 310 | 1320 | 1170 | 
O=C(/C=C/c1ccc(C(=O)c2ccc3ccccc3n2)cc1)NO | 560 | 360 | 1130 | 1150 | 
O=C(/C=C/c1cccc(S(=O)(=O)c2ccc3ccccc3n2)c1)NO | 150 | 80 | 270 | 290 | inhibition in vivo at 50 mg/kg [12]: 32.2%; IC50 [9]: 130 nM; inhibition [6]: Active; inhibition [7]: Active; TGI [13]: Dose-dependent effect; IC50 [10]: 11.5 nM; Activity [14]: Non-Toxic; IC50 [11]: 14 nM; inhibition in vivo at 100 mg/kg [15]: 58.8%; IC50 [8]: 15 nM
